Data taken from PubChem BioAssay AID720508 (The Scripps Research Institute Molecular Screening Center, 2013).
The campaign covered roughly 370,000 compounds. About 500 (0.14%) were called active. Many of the other results were omitted from the sample, so actives are more common in it than they were. A number with no mark means an inactive call.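 Rule for the calls: active = inhibition above the mean of compounds falling within the control limits plus 3 SD of them (cut at about 14% in these data); inactive = the rest.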

target: Fibrinogen beta chain (Homo sapiens) (UniProt P02675); test: small molecules displacing Tn7 from DD(E) complex – biochemical, fluorescence polarization, human fibrin, Tn7 probe, primary screen (AID 720508); details: FP displacement of FITC-Tn7 peptide from fibrin DD(E); at 8.3 µM; active compounds read high; 0% = median of compound wells per plate;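 note: 0% = plate median of compound wells and 100% = 10 µM Aha-Tn7 peptide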
Method in brief: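 Also added: labelled Tn7 tracer, 0.1 µM; Assay system: human fibrin DD(E) protein; Amount: 2 µM fibrin DD(E); Schedule: 10 min compound pre-incubation, 3 h probe incubation at room temperature; Repeats: one replicate per compound; Read-out basis: percent inhibition; Measured by: fluorescence polarization of the labelled Tn7 tracer.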

Fibrinogen beta chain (Homo sapiens), sequence (P02675 whole entry, looked up): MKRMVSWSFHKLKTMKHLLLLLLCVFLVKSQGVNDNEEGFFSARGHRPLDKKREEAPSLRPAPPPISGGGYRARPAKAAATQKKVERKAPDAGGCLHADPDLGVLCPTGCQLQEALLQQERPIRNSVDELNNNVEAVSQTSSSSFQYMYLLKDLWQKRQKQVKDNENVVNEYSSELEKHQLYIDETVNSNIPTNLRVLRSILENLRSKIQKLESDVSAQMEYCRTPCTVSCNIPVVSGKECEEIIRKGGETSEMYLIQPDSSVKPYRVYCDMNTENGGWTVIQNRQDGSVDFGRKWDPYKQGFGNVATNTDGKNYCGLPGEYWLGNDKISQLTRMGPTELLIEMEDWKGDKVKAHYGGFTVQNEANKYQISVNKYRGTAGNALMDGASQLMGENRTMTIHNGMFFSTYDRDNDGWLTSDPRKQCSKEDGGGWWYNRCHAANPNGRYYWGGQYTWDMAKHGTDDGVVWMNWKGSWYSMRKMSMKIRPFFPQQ

Compound	inhibition
CC(OC(=O)CN1C(=O)COc2ccccc21)C(=O)NCc1ccc(F)cc1 (stereo unspecified)	-2.52%
CN(C(=O)CSc1nc(C2CC2)nc2ccccc12)c1nc(-c2ccccc2)cs1	-7.43%
Oc1ccccc1-c1cc(-c2ccc(Cl)cc2)n[nH]1	-0.94%
COc1cc(C(=S)NC2CCCCC2)ccc1O	2.78%
CC(Sc1ccc(S(=O)(=O)N2CCN(C)CC2)cn1)C(=O)NC1CCCC(C)C1C (stereo unspecified)	4.47%
Cc1cc(C)n2c(Nc3c(C)cccc3C)c(CCc3ccccc3)nc2n1	10.1%
O=C(/C=C/c1ccc([N+](=O)[O-])cc1)NCCSCc1ccco1	1.56%
O=C(COC(=O)CCOc1ccccc1)Nc1cc(S(=O)(=O)N2CCCCC2)ccc1Cl	3.01%
CC[C@@H]1CCCCc2ccccc2[C@@H](C(=O)C[C@H](O)CC(C)=O)OC1=O	1.6%
COC(=O)CSc1snnc1-c1ccc(Cl)c(Cl)c1	-4.58%
CN(CC(=O)Nc1ccc(F)c(F)c1F)C(=O)C1CC(=O)N(C2CCCC2)C1 (stereo unspecified)	0.71%
CC1(C)C/C(=C(/C#N)C(N)=O)CCO1	-4%
C=C(C)C#CC(Cc1ccccc1)N(CC1CC1)/C(N)=N/C(=O)OCc1ccccc1 (stereo unspecified)	1.85%
CSCCNC(=O)c1ccc2nc(Cc3ccccc3F)oc2c1	-0.81%
CC(C)=CCCC1(C)C=Cc2c(ccc3c2[nH]c2cc(O)c(C)cc23)O1 (stereo unspecified)	-5.67%
CC(C)[C@H](NC(=O)N1CCn2c1nc1ccccc12)C(=O)NCc1ccc2c(c1)OCO2	1.52%
COc1cccc(NC(=O)CN(C)CC(=O)c2c(N)n(Cc3ccccc3)c(=O)n(C)c2=O)c1	-1.38%
Nc1nc(Br)c2ccccc2c1-c1ccc(F)cc1	-1.53%
OCCn1c(-c2ccccc2)csc1=Nc1ccccc1	5.44%
O=C(NNS(=O)(=O)c1ccc(F)cc1)c1ccc([N+](=O)[O-])cc1Cl	1.43%
Oc1ccc2ccc3cccc[n+]3c2c1	62.8% (active)

Compound	inhibition
COc1ccc(S(=O)(=O)N2CCN(C(C)C(=O)Nc3ccc(C(C)C)cc3)CC2)cc1 (stereo unspecified)	2.11%
COc1cccc2c1C(=O)c1c(O)c3c(c(O)c1C2=O)CC(O)(C(C)=NNC(=O)c1ccc(Cl)c(Cl)c1)CC3OC1CC(N)C(O)C(C)O1 (stereo unspecified)	27% (active)
Cc1ccc(S(=O)(=O)c2c[nH]c3ccc(Cl)cc3c2=O)cc1	-0.42%
COc1ccc(C(=O)N(C)Cc2ccc(OC)c(OC)c2OC)cc1S(=O)(=O)N1CCOCC1	-8.78%
Cc1cc(Nc2cccc(F)c2)n2ncnc2n1	-2.61%
Cc1cc2nc3c(=O)n(Cc4ccccc4)c(=O)[nH]c3nc2cc1N	25.7% (active)
OCC1(Cc2ccccc2C(F)(F)F)CCN(Cc2ccncc2)CC1	-3.68%
Cc1nn(C)cc1N1C(=O)c2cccc3c(N)ccc(c23)C1=O	28.7% (active)
CCOC(=O)C=Cc1ccc(C(=O)OCC)[nH]1	-0.66%
N#CCSc1ccccc1NC(=O)CN1C(=O)NC(CCc2ccccc2)C1=O (stereo unspecified)	-8.31%
Cc1ccccc1-c1csc(C(O)c2cccc(Cl)c2)n1 (stereo unspecified)	-0.35%
COc1ccc(Br)c2c1C(=O)CC2	-5.83%
CC(=O)c1cc(-c2ccccc2)n(CCC(=O)NC2CCCCCC2)c1C	-2.95%
O=C(NCc1ccco1)C1CCCN1S(=O)(=O)c1ccccc1C(F)(F)F (stereo unspecified)	-1.12%
Cc1cc(C)cc(N(CCC#N)C(=O)CN2C(=O)NC3(CCCC3)C2=O)c1	-4.5%
COc1cccc(N2CC(NS(=O)(=O)c3ccc(Cl)cc3)CC2=O)c1 (stereo unspecified)	-2.23%
C=CCn1c(SCC(=O)c2c(N)n(C)c(=O)n(C)c2=O)nc2sc(CC)cc2c1=O	3.02%
Brc1ccc(-c2nn[nH]n2)cc1	-4.35%
CCNC(=O)c1cccc(NC(=O)C2CC(=O)N(CCc3ccccc3)C2)c1 (stereo unspecified)	8.78%
COC(=O)[C@H](C(C)C)N1CCc2nnn(Cc3ccc(C)cc3)c2-c2ccccc2S1(=O)=O	5.12%
